Measured values of several laboratories.
Target: Mitogen-activated protein kinase kinase kinase 10 (MAP3K10, Homo sapiens, UniProt Q02779)

CC(C)(O)[C@H]1CC[C@H](Nc2ccc3ncc(-c4cccc(C(F)(F)F)c4)n3n2)CC1
remaining activity (enzyme activity, inhibitor; 1 µM): 85%

Cc1ccc(C(=O)NCc2ccsc2)cc1C#Cc1cn(C(C)C)c2ncnc(N)c12
activity vs control (enzyme activity, inhibitor; 1 µM): 5%

CS(=O)(=O)NCC[C@H](NC(=O)c1cncc2c1cnn2-c1ccc(F)cc1)c1ccnc(S(C)(=O)=O)c1
remaining binding (cell-free assay, competition with immobilised ligand; 1 µM): 75%

O=C1NC(=O)c2cc(Nc3ccc(F)cc3)c(Nc3ccc(F)cc3)cc21
remaining signal (cell-free assay; 0.5 µM): 90.6%

C[C@@H]1CN(c2cc(-c3n[nH]c4ccc(OC5(C)CC5)cc34)ncn2)C[C@H](C)O1
remaining binding (cell-free assay, competition with immobilised ligand; 0.1 µM): 100%

CN1CC(Oc2cnc(C#N)cc2-c2ccn3nc(NC(=O)C4CC4)cc3c2)C1
inhibition (enzyme activity, inhibitor; 1 µM): 8%

COc1cccc2c(NCc3ccccc3)nc(-n3c(N)nc4ccccc43)nc12
inhibition (target engagement in cells, inhibitor, chemoproteomics; 20 mM): 17.4%

O=C1Nc2ccc(Cl)cc2C1=Cc1cc(Cl)c(O)c(Cl)c1
remaining signal (cell-free assay; 0.5 µM): 86.8%

O=C(Nc1cnn(-c2csc(C(=O)NC3COC3)c2)c1)Nc1ccccc1Cl
remaining activity (enzyme activity, inhibitor; 5 µM): 98.5%

O=C(N1CCS(=O)(=O)CC1)N1C[C@H](c2ccc(OC(F)(F)F)cc2)C[C@H](c2nc(C3CC3)no2)C1
remaining binding (cell-free assay, competition with immobilised ligand; 1 µM): 99%

O=C(Nc1cnn(-c2csc(C(=O)NC3COC3)c2)c1)Nc1c(F)cccc1Cl
remaining activity (enzyme activity, inhibitor; 5 µM): 94.3%

C[C@@H]1CCN(C(=O)CC#N)C[C@@H]1N(C)c1ncnc2[nH]ccc12
remaining signal (cell-free assay, inhibitor; 0.5 µM): 105%

Cc1cc(NC(=O)c2cccc3cc(-c4cccc5[nH]nc(N)c45)ccc23)ccc1F
activity vs control (enzyme activity, inhibitor; 0.1 µM): 98%

CCS(=O)(=O)c1cc2cc(C[C@](O)(CC(C)(C)c3ccc(F)cc3C(N)=O)C(F)(F)F)[nH]c2cn1
remaining binding (cell-free assay, competition with immobilised ligand; 1 µM): 100%

CC(C)(C)c1nc(-c2cccc(NS(=O)(=O)c3c(F)cccc3F)c2F)c(-c2ccnc(N)n2)s1
remaining activity (enzyme activity, inhibitor, radiometric; 1 µM): 91%

CCCOc1ccc([C@@H]2[C@@H](C(=O)O)[C@H](c3ccc4c(c3)OCO4)CN2CC(=O)Nc2c(CC)cccc2CC)cc1
remaining binding (cell-free assay, competition with immobilised ligand; 1 µM): 100%

Clc1ccc(Nc2nnc(Cc3ccncc3)c3ccccc23)cc1
remaining signal (cell-free assay; 0.5 µM): 110%

CC/C(=N\NC(=O)NCc1cccc(O)c1)c1ccc(O)c(C)c1O
inhibition (enzyme activity, inhibitor; 0.1 µM): 6.2%
